Data on 22 compounds can be found in ChEMBL document CHEMBL1135487, “Structure-activity relationship for enhancement of paracellular permeability across Caco-2 cell monolayers by 3-alkylamido-2-alkoxypropylphosphocholines” (J Med Chem, 2002).

A value given as a limit tells only on which side of the number the result lay.

In experiment [1] the test system is Caco-2. As to the kind of experiment: Increase in the mannitol flux by 10-fold (EC10x) of the control value. The class given is functional, Homo sapiens. The gist of the method: (§1)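 Caco-2 monolayers on filters, TEER 600–800 Ω·cm². Enhancer at 0.01–5.0 mM in HBSS applied apically for 20 min, then washed out. Apical side then given 0.1 mM [3H]mannitol, 37 °C, sink conditions. Basolateral samples taken at 20, 40, 60 and 90 min and counted by liquid scintillation. EC10x = concentration raising mannitol permeability 10-fold over control; triplicate.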

Experiment [2] has as its system Caco-2. As to the kind of experiment: Decrease in the trans-epithelial electrical resistance(TEER) in Caco-2 cell monolayers. In kind it is functional, cell-based. The following applies: Homo sapiens. In outline: (§2)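 Caco-2 cells (passage 45–55) grown on 1.0 cm² polycarbonate filters for 20–22 days and equilibrated 1 h in HBSS (25 mM HEPES, 25 mM glucose, pH 7.4) at 37 °C; monolayers with TEER 600–800 Ω·cm² used. Compound applied apically in HBSS at various concentrations for 20 min at room temperature. TEER read by voltohmmeter, blank filter subtracted. EC50 = concentration cutting TEER 50% versus untreated; triplicate, mean ± SD.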

Experiment [3] deals with Caco-2. The experiment is described as follows: Critical Micelle Concentration (CMC) determined by fluorescence assay using DPH as a probe. The class given is functional, Homo sapiens. The gist of the method:
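Aqueous phosphocholine solutions over a concentration range received DPH (1 µL of 10 mM stock in THF per 2 mL). They were held 30 min in the dark at room temperature, then fluorescence was read (ex 365, em 460 nm). CMC was taken as the intersection of linear fits below and above the intensity inflection; mean of triplicates.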

For experiment [4], the system named is Caco-2. As to the kind of experiment: Concentration to increase the mannitol flux by 10-fold (EC10x) of the control value. In kind it is functional, Homo sapiens. The gist of the method: as §1
The subject of experiment [5] is Caco-2. The experiment is described as follows: Concentration to decrease the transepithelial electrical resistance (TEER) in Caco-2 cell monolayers. In kind it is functional, cell-based. The following applies: Homo sapiens. The gist of the method: as §2
Experiment [6] can be described thus: Concentration to decrease mitochondrial dehydrogenase vs concentration to decrease TEER (IC50/EC50). In kind it is functional. The gist of the method:
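Ratio of two values measured on Caco-2 cells (passage 45–55). IC50: cells grown 96 h, exposed 20 min to phospholipid in HBSS, MTT added for 120 min more, SDS/HCl-isobutanol stop, absorbance 590 nm. EC50: 20–22-day monolayers (TEER 600–800 Ω·cm²), 20 min apical exposure in HBSS at room temperature, 50% TEER fall vs untreated. Triplicates.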

A word on the EC50: it is the concentration giving half of the maximal effect. `CCCCCCCCCCCCCCCCCC(=O)NCC(COP(=O)([O-])OCC[N+](C)(C)C)OCCCCCCCC` (centres undefined) came in with an EC10x in experiment [1] of more than 5000 µM. The compound further had an EC50 in experiment [2] of more than 5000 µM.
In turn, `CCCCCCCC(=O)NCC(COP(=O)([O-])OCC[N+](C)(C)C)OCCCCCC` (centres undefined) had an EC10x in experiment [1] of more than 5000 µM. In experiment [2], this compound had a concentration for a half-maximal effect (EC50) of more than 5000 µM.
For `CCCCCCCCCCCCCCCC(=O)NCC(COP(=O)([O-])OCC[N+](C)(C)C)OCCCCCCCCCC` (centres undefined) the same measures were more than 2000 µM and more than 2000 µM.
In the same order, the values of `CCCCCCCCCCCCCCCCOC(CNC(=O)CCCCCCCCC)COP(=O)([O-])OCC[N+](C)(C)C` (centres undefined) are more than 2000 µM and more than 2000 µM.
Take `CCCCCCCCCC(=O)NCC(COP(=O)([O-])OCC[N+](C)(C)C)OCCCCCCCC` (centres undefined): the CMC in experiment [3] is 55.3 µM. The same compound returned an EC10x in experiment [4] of 1210 µM. In experiment [5], this compound yielded a concentration for a half-maximal effect (EC50) of 300 µM. This compound also returned a Potency index in experiment [6] of 1.27.
`CCCCCCCCCCCCOC(CNC(C)=O)COP(=O)([O-])OCC[N+](C)(C)C` (centres undefined) registered an EC10x in experiment [1] of 4270 µM. Besides, a half-maximal effect in experiment [2] (EC50) was put at 780 µM. This compound also registered a Potency index in experiment [6] of 1.72.
Take `CCCCCCCCCCCCCCOC(CNC(=O)CCCCCCCCC)COP(=O)([O-])OCC[N+](C)(C)C` (centres undefined): the EC10x in experiment [1] was more than 2000 µM. The same compound displayed an EC50 in experiment [2] of more than 2000 µM.
Take `CCCCCCCCCC(=O)NCC(COP(=O)([O-])OCC[N+](C)(C)C)OCCCCCC` (centres undefined): the EC10x in experiment [1] came out at 730 µM. The compound also returned an EC50 in experiment [2] of 420 µM. In experiment [6], the Potency index came to 2.38.
`CCCCCCCCCC(=O)NCC(COP(=O)([O-])OCC[N+](C)(C)C)OCCCC` (centres undefined): the CMC in experiment [3] came out at 1170 µM. In experiment [1], this compound came in with an EC10x of more than 5000 µM. In experiment [2], this compound registered an EC50 of 3190 µM. Further, the Potency index in experiment [6] is 1.24.
With `CCCCCCCCCCCCCCCC(=O)NCC(COP(=O)([O-])OCC[N+](C)(C)C)OCCCCCCCC` (centres undefined), in experiment [1], the EC10x is more than 5000 µM. In addition, the half-maximal effective concentration (EC50) in experiment [2] was more than 5000 µM.
`CCCCOC(CNC(=O)CCC)COP(=O)([O-])OCC[N+](C)(C)C` (centres undefined): the EC10x in experiment [1] was more than 5000 µM. In experiment [2], this compound came in with an EC50 of more than 5000 µM.
In experiment [1], `CCCCCCCCCCCCCCCC(=O)NCC(COP(=O)([O-])OCC[N+](C)(C)C)OCCCCCC` (centres undefined) gave an EC10x of 1610 µM. In experiment [2], this compound registered an EC50 of 520 µM. The Potency index in experiment [6] worked out at 0.6.
Turning to `CCCCCCCCCCCCOC(CNC(=O)CCCCCCCCC)COP(=O)([O-])OCC[N+](C)(C)C` (centres undefined), in experiment [1], the EC10x is more than 3000 µM. The compound also gave an EC50 in experiment [2] of 1040 µM. In addition, the Potency index in experiment [6] amounted to 1.92.
For `CCCCCCCCCCCC(=O)NCC(COP(=O)([O-])OCC[N+](C)(C)C)OCCCCCC` (centres undefined) the same measures were 1010 µM, 190 µM and 0.84.
In experiment [1], `CCCCCCCC(=O)NCC(COP(=O)([O-])OCC[N+](C)(C)C)OCCCC` (centres undefined) had an EC10x of more than 5000 µM. Also, in experiment [2], the 50% effective concentration (EC50) was more than 5000 µM.
On to `CCCCCCCCCCCCCC(=O)NCC(COP(=O)([O-])OCC[N+](C)(C)C)OCC` (centres undefined), for which, in experiment [3], the CMC was determined as 148 µM. In experiment [1], this compound showed an EC10x of 890 µM. Also, the EC50 in experiment [2] was found to be 80 µM. In experiment [6], this compound returned a Potency index of 2.
For `CCCCCCCCCCCCCCCC(=O)NCC(COP(=O)([O-])OCC[N+](C)(C)C)OCCCC` (centres undefined), the EC10x in experiment [1] was 480 µM. Moreover, the EC50 in experiment [2] worked out at 90 µM. The Potency index in experiment [6] stood at 1.11.
`CCCCCCCCCCCCCCCCOC(CNC(C)=O)COP(=O)([O-])OCC[N+](C)(C)C` (centres undefined) gave an EC10x in experiment [1] of 350 µM. Also, in experiment [2], it took 70 µM to reach a half-maximal effect (EC50). This compound also registered a Potency index in experiment [6] of 1.43.
Compound `CCCCCCCCCCCCCCCCOC(CNC(=O)CCCCC)COP(=O)([O-])OCC[N+](C)(C)C` (centres undefined) had an EC10x in experiment [1] of 1350 µM. In addition, the EC50 in experiment [2] amounted to 300 µM. This compound returned a Potency index in experiment [6] of 0.93.
On to `CCCCCCCCCCCCCCCC(=O)NCC(COP(=O)([O-])OCC[N+](C)(C)C)OCCCCCCCCCCCC` (centres undefined), for which the EC10x in experiment [1] was more than 1000 µM. Further, the EC50 in experiment [2] is more than 1000 µM.
As for `CCCCCCCCCCCCCCCCCCOC(CNC(C)=O)COP(=O)([O-])OCC[N+](C)(C)C` (centres undefined), in experiment [1], the EC10x was 340 µM. This compound showed an EC50 in experiment [2] of 90 µM. The compound further returned a Potency index in experiment [6] of 1.11.
In experiment [1], `CCCCCCCCCCCCCCCCOC(CNC(=O)CCCCCCCCCCC)COP(=O)([O-])OCC[N+](C)(C)C` (centres undefined) registered an EC10x of more than 500 µM. In experiment [2], this compound returned a half-maximal effective concentration (EC50) of more than 500 µM.
